Experimental data: ChEMBL document CHEMBL4219052, “Synthesis and biological evaluation of 6-substituted-5-fluorouridine ProTides” (Bioorg Med Chem, 2018)

How the values were obtained:
MCF7 = experiment: Cytotoxicity against human MCF7 cells after 72 hrs by MTS assay; type: functional, cell-based; settings: MCF7, 72 h
How it was run: (§1)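 Commercial screen: tumour cells seeded at 0.5 to 100 x 10³ cells/well the day before dosing, then exposed 72 h to compound in duplicate, 9 serial 3.16-fold dilutions from 198 µM top concentration. MTS added for a further 4 h at 37 °C, absorbance read; IC50 taken as 50% inhibition of viability by curve fitting.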

SW-620 = experiment: Cytotoxicity against human SW620 cells after 72 hrs by MTS assay; type: functional, cell-based; settings: SW-620, 72 h; how it was run: as §1
MIA PaCa-2 = experiment: Cytotoxicity against human MIAPaCa2 cells after 72 hrs by MTS assay; type: functional, cell-based; settings: MIA PaCa-2, 72 h; how it was run: as §1
MV4-11 = experiment: Cytotoxicity against human MV411 cells after 72 hrs by MTS assay; type: functional, cell-based; settings: MV4-11, 72 h; how it was run: as §1
HEL 92.1.7 = experiment: Cytotoxicity against human HEL 92.1.7 cells after 72 hrs by MTS assay; type: functional, cell-based; settings: HEL 92.1.7, 72 h; how it was run: as §1
RL = experiment: Cytotoxicity against human RL cells after 72 hrs by MTS assay; type: functional, cell-based; how it was run: as §1
[1] = Cytotoxicity against human Hs445 cells after 72 hrs by MTS assay; type: functional, cell-based; settings: Hs 445, 72 h; how it was run: as §1
Chikungunya virus = experiment: Antiviral activity against Chikungunya virus infected in African green monkey Vero cells assessed as reduction in virus-induced cytopathic effect pretreated for 1 hr followed by viral infection measured after 3 days by crystal violet staining based assay; type: functional, organism-based
[2] = Cytotoxicity against African green monkey Vero cells measured after 3 days by CelltiterGlo luminescence assay; type: cell-based; settings: chlorocebus sabaeus
How it was run: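 Vero cells seeded and left overnight; growth medium then replaced by serial compound dilutions, added in triplicate; medium-only wells defined 0% cytotoxicity. On day 3 cells were lysed and ATP content measured by luciferase luminescence (CellTiter-Glo); CC50 obtained from a 4-PL curve fit.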

Carboxypeptidase Y [3] = target: T1, Carboxypeptidase Y (Saccharomyces cerevisiae (strain ATCC 204508 / S288c) (Baker's yeast), UniProt P00729); experiment: Prodrug activation assessed as yeast carboxypeptidase Y mediated diastereoisomer formation at pH 7.6 by 31P NMR analysis
T1 sequence (P00729 whole entry): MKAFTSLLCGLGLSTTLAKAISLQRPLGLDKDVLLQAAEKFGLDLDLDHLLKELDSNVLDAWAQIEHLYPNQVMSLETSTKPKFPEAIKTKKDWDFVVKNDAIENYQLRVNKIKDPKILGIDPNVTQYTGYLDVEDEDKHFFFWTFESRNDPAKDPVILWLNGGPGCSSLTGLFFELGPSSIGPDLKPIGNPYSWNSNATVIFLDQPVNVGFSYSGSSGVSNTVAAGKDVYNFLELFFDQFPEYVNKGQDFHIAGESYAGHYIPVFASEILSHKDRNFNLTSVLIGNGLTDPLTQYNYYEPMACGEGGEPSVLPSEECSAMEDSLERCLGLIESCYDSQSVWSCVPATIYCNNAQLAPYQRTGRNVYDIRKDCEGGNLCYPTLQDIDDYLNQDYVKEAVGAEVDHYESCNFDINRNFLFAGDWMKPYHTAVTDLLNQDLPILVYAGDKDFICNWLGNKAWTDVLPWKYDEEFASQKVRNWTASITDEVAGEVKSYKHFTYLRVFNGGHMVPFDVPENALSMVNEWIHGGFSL
How it was run: (§2)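 ProTide (5.0 mg) dissolved in acetone-d6 (0.15 mL) plus Trizma buffer pH 7.6 (0.30 mL), treated with carboxypeptidase Y; conversion followed by ³¹P NMR over 14 h.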

Carboxypeptidase Y [4] = target: T1, Carboxypeptidase Y; experiment: Prodrug activation assessed as yeast carboxypeptidase Y mediated (2S)-2-((((2R,3S,4R,5R)-5-(6-azido-5-fluoro-2,4-dioxo-3,4-dihydropyrimidin-1(2H)-yl)-3,4-dihydroxytetrahydrofuran-2-yl)methoxy)(phenoxy)phosphorylamino)propanoic acid formation at pH 7.6 measured within 10 mins by 31P NMR analysis; settings: pH 7.6, 10 min; how it was run: as §2

| SMILES | IC50 (MCF7) [µM] | IC50 (SW-620) [µM] | IC50 (MIA PaCa-2) [µM] | IC50 (MV4-11) [µM] | IC50 (HEL 92.1.7) [µM] | IC50 (RL) [µM] | IC50 [1] [µM] | EC50 (Chikungunya virus) [µM] | CC50 at 72 h [2] [µM] | Drug metabolism (Carboxypeptidase Y [3]) [ppm] | Drug metabolism (Carboxypeptidase Y [4]) [ppm] |
| --- | --- | --- | --- | --- | --- | --- | --- | --- | --- | --- | --- |
| Cc1c(F)c(=O)[nH]c(=O)n1[C@@H]1O[C@H](COP(=O)(N[C@@H](C)C(=O)OCc2ccccc2)Oc2cccc3ccccc23)[C@@H](O)[C@H]1O (stereo partly drawn) | > 50 | > 50 | > 50 | > 50 | > 50 | > 50 | > 50 | > 200 | > 200 |  |  |
| CCCCCOC(=O)[C@H](C)NP(=O)(OC[C@H]1O[C@@H](n2c(I)c(F)c(=O)[nH]c2=O)[C@H](O)[C@@H]1O)Oc1ccccc1 (stereo partly drawn) | 7.83 | 1.12 | 1.31 | 0.2 | 0.5 | 0.8 | 2.6 |  |  |  |  |
| Cc1c(F)c(=O)[nH]c(=O)n1[C@@H]1O[C@H](COP(=O)(N[C@@H](C)C(=O)OCC(C)(C)C)Oc2cccc3ccccc23)[C@@H](O)[C@H]1O (stereo partly drawn) | > 50 | > 50 | > 50 | > 50 | > 50 | > 50 | > 50 | > 200 | 81.3 |  |  |
| CCCCCCOC(=O)[C@H](C)NP(=O)(OC[C@H]1O[C@@H](n2c(N=[N+]=[N-])c(F)c(=O)[nH]c2=O)[C@H](O)[C@@H]1O)Oc1ccccc1 (stereo partly drawn) | > 50 | 38 | > 50 | 9 | 39 | 20 | 18 |  |  | 3.64 to 3.82 |  |
| [N-]=[N+]=Nc1c(F)c(=O)[nH]c(=O)n1[C@@H]1O[C@H](CO)[C@@H](O)[C@H]1O | 6 | 8 | 11 | 6.6 | 10 | 10 | 14 | > 200 | 47 |  |  |
| C[C@H](NP(=O)(OC[C@H]1O[C@@H](n2c(I)c(F)c(=O)[nH]c2=O)[C@H](O)[C@@H]1O)Oc1cccc2ccccc12)C(=O)OCc1ccccc1 (stereo partly drawn) | 3.93 | 0.52 | 0.63 | 0.08 | 0.4 | 0.4 | 0.71 |  |  |  |  |
| Cc1c(F)c(=O)[nH]c(=O)n1[C@@H]1O[C@H](CO)[C@@H](O)[C@H]1O | 5.4 | 8.5 | 12 | 2 | 14 | 16 | 7 | > 200 | 9.04 |  |  |
| C[C@H](NP(=O)(OC[C@H]1O[C@@H](n2c(I)c(F)c(=O)[nH]c2=O)[C@H](O)[C@@H]1O)Oc1ccccc1)C(=O)OC1CCCCC1 (stereo partly drawn) | 8.12 | 4.84 | 4.57 | 0.74 | 4.1 | 2.6 | 3.8 |  |  |  |  |
| CCc1c(F)c(=O)[nH]c(=O)n1[C@@H]1O[C@H](COP(=O)(N[C@@H](C)C(=O)OCc2ccccc2)Oc2cccc3ccccc23)[C@@H](O)[C@H]1O (stereo partly drawn) | > 50 | 12 |  |  | > 50 | 27 | 10 | > 50 | 53.1 |  |  |
| C[C@H](NP(=O)(OC[C@H]1O[C@@H](n2c(N=[N+]=[N-])c(F)c(=O)[nH]c2=O)[C@H](O)[C@@H]1O)Oc1ccccc1)C(=O)OCc1ccccc1 (stereo partly drawn) | 20 | 13 | 22 | 8 | 17 | 21 | 23 |  |  |  |  |
| CCOC(=O)[C@H](C)NP(=O)(OC[C@H]1O[C@@H](n2c(N=[N+]=[N-])c(F)c(=O)[nH]c2=O)[C@H](O)[C@@H]1O)Oc1ccccc1 (stereo partly drawn) | > 50 | > 50 | > 50 | > 50 | > 50 | > 50 | 44 |  |  |  |  |
| CCc1c(F)c(=O)[nH]c(=O)n1[C@@H]1O[C@H](CO)[C@@H](O)[C@H]1O | > 50 | > 50 |  |  | > 50 | > 50 | > 50 | > 200 | > 200 |  |  |
| O=c1[nH]c(=O)n([C@@H]2O[C@H](CO)[C@@H](O)[C@H]2O)c(I)c1F | 0.67 | 0.5 | 0.02 | 0.04 | 0.1 | 0.1 | 0.38 |  |  |  |  |
| CCCCCCOC(=O)[C@H](C)NP(=O)(OC[C@H]1O[C@@H](n2c(N=[N+]=[N-])c(F)c(=O)[nH]c2=O)[C@H](O)[C@@H]1O)Oc1cccc2ccccc12 (stereo partly drawn) | 31 | 21 | 24 | 6.2 | 10 | 9 | 6 |  |  |  |  |
| C[C@H](NP(=O)(OC[C@H]1O[C@@H](n2c(N=[N+]=[N-])c(F)c(=O)[nH]c2=O)[C@H](O)[C@@H]1O)Oc1ccccc1)C(=O)O (stereo partly drawn) |  |  |  |  |  |  |  |  |  |  | 4.68 to 4.87 |
| CCCCCCOC(=O)[C@H](C)NP(=O)(OC[C@H]1O[C@@H](n2c(C)c(F)c(=O)[nH]c2=O)[C@H](O)[C@@H]1O)Oc1ccccc1 (stereo partly drawn) | > 50 | > 50 | > 50 | > 50 | > 50 | > 50 | > 50 | > 200 | > 200 |  |  |
| Cc1c(F)c(=O)[nH]c(=O)n1[C@@H]1O[C@H](COP(=O)(N[C@@H](C)C(=O)OCc2ccccc2)Oc2ccccc2)[C@@H](O)[C@H]1O (stereo partly drawn) | > 50 | > 50 | > 50 | > 50 | > 50 | > 50 | > 50 |  |  |  |  |
| C[C@H](NP(=O)(OC[C@H]1O[C@@H](n2c(N=[N+]=[N-])c(F)c(=O)[nH]c2=O)[C@H](O)[C@@H]1O)Oc1cccc2ccccc12)C(=O)OCc1ccccc1 (stereo partly drawn) | 44 | 28 | 27 | 6.3 | 29 | 12 | 15 | > 200 | 81.8 |  |  |
